Shown are actives, neighbours in structure and some others; about 6.3% of the full set was active somewhere.
PostGolgi yeast = growth inhibition of a yeast mutant, post-Golgi transport screen; 98,000 tested, 0.9% active; inhibition, % at 10 µM; post-Golgi transport phenotypic cell assay;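 further: yeast cells grown in 1536-well plates; yeast grown about 18 h at 30C before absorbance read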
Ecoli WT expand = growth inhibitors of E. coli BW25113 wild type | AID 710 | 98,000 tested, 0.15% active | OD600 absorbance | growth inhibition, % at 100 µM;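 active means growth inhibition above about 50% at one test dose, limit read from the data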;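 further: growth measured after 20 h incubation at 37 °C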
PostGolgi ctrl = growth of the yeast control strain, post-Golgi counter-screen. inhibition, % at 10 µM. efflux-deficient yeast background strain, growth absorbance A615, 16 h. 98,000 tested, 5% active
tolC growth inh = growth inhibitors of E. coli BW25113 tolC mutant. OD615. growth inhibition, % at 10 µM (by protocol). 65,000 tested, 2.2% active. AID 573;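 active means growth inhibition at or above a cutoff equal to the mean over every tested compound plus 3 SD, cut at about 60% in these data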;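 further: growth measured after 20 h incubation at 37 °C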
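Material: E. coli BW25113 ΔtolC::kan, tolC deletion mutant strain. Measure: percent growth inhibition. Schedule: 37 °C, 20 h exposure. Doses: single-point testing at 10 µM. Signal: A615 absorbance measurement. Buffer or medium: kanamycin-containing LB broth (50 µg/mL).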
Hits are given with their value; i = inactive; nt = no result given. Unless noted, no stated cut-off is given here; in the data, active means inhibition above about 30%; inactive means the rest.

SMILES	PostGolgi yeast	Ecoli WT expand	PostGolgi ctrl	tolC growth inh
CCN(CC)c1ccc(NC(=O)C2CCCN(S(=O)(=O)c3cccnc3)C2)c(C)c1 (stereo unspecified)	i	i	i	i
CCOC(=O)N1CCC(=NNS(=O)(=O)c2cccc([N+](=O)[O-])c2)CC1	i	i	i	nt
Fc1ccccc1CSc1nnc(-c2ccccc2)o1	i	i	i	i
CCOC(=O)C1=C(CSc2nc(C)ccc2C#N)OC(N)=C(C#N)C1c1cccc(OC)c1OC (stereo unspecified)	i	i	i	i
CC(=O)Nc1ccc(S(=O)(=O)N2CCC(n3cnc4cc(F)ccc43)CC2)cc1	i	i	i	i
Cc1nn(Cc2ccccc2Cl)c(C)c1NC(=O)c1noc2c1CCCCC2	i	i	i	65
Cc1cc(C(=O)OCC(=O)NCCC(C)C)c2ccccc2n1	i	i	i	nt
CC(C)c1ccc(CN2CC(C(=O)O)CC2=O)cc1 (stereo unspecified)	i	i	i	nt
CC(=O)c1cccc(NC(=O)COc2ccc(S(=O)(=O)N3CCCCC3)cc2)c1	i	i	i	i
O=C(CN(C(=O)c1cc2c(s1)CCC2)C1CCCC1)NCc1cccs1	i	i	i	i
COc1cc(S(=O)(=O)N2CCOCC2)ccc1NC(=O)COC(=O)C12CC3CC(CC(C3)C1)C2	i	i	35.3	i
O=C(CCc1ccccc1O)N/N=C/c1ccc(Sc2cccc3cccnc23)o1	i	i	i	nt
O=C(O)C12CC3CC(C1)CC(n1cnc(Cl)n1)(C3)C2	i	i	i	i
[O-][n+]1c2c(c3c4non(O)c4ccc31)CCCC2	31	i	82	nt
O=C1CC(c2cc(Br)ccc2F)c2cc3c(cc2N1)CCC3 (stereo unspecified)	i	i	35	nt
CC(=O)Nc1ccc(S(=O)(=O)N2CCCCC2c2cccnc2)cc1 (stereo unspecified)	i	i	34.9	i
CS/C(=N\S(=O)(=O)c1cccs1)NC(=O)CSc1nc2ccccc2s1	i	i	i	i
Cn1c(SCC(=O)Nc2ccccc2F)nnc1-c1ccc(S(=O)(=O)N2CCOCC2)cc1	i	i	i	i
Clc1ccc(CN2CCN(c3ncnc4scc(-c5cccs5)c34)CC2)cc1	i	i	58	nt
O=C(c1ccc(COc2c(F)c(F)cc(F)c2F)o1)N1CCN(c2ccc(Cl)cc2)CC1	i	i	i	62
O=[N+]([O-])c1nn(-c2ccc3c(c2)OCCO3)n(O)c1=NC1CCCCC1	i	i	i	nt
CCOc1ccc2[nH]c(=O)c(CN(Cc3cccs3)C(CC)c3nnnn3C(C)(C)CC)cc2c1 (stereo unspecified)	i	i	37	i
Cc1ccc(S(=O)(=O)Nc2cc(-c3nn(C)c(=O)c4ccccc34)ccc2N2CCOCC2)cc1	i	i	i	nt
COc1ccc(NC(=O)N2CCCC(c3nc(-c4ccc(C(C)C)cc4)no3)C2)cc1 (stereo unspecified)	i	i	i	62
Brc1ccc2ncnc(NCc3ccccc3)c2c1	i	i	i	nt
SMILES	PostGolgi yeast	Ecoli WT expand	PostGolgi ctrl	tolC growth inh
O=C(c1ccc(Br)cc1)N1CCN(S(=O)(=O)c2ccccc2)CC1	i	i	35.1	i
CCCCNC(=O)c1cc2n(n1)C(C(F)(F)F)CC(c1ccccc1)N2 (stereo unspecified)	i	i	34.9	i
Cc1ccc(C(=O)Nc2cc(C)c(OCC(=O)N3CCOCC3)c(C)c2)cc1	i	i	i	nt
CC(=O)N1c2c(cc(Br)cc2S(=O)(=O)NCc2cccnc2)CC1C (stereo unspecified)	i	i	i	i
CCOC(=O)c1c(-c2ccc(OC)cc2)csc1NC(=O)CSc1ccccc1	i	i	i	nt
COc1ccc(/C=N/NC(=O)c2cc(-c3ccc(C)cc3C)nc3ccccc23)cc1COC(C)=O	i	i	i	nt
COc1cccc(-c2nc(N3CCN(Cc4ccccc4)CC3)c3ccccc3n2)c1O	nt	nt	nt	i
CC(C)(C)Nc1nc(NC(C)(C)C)nc(-n2ccnc2)n1	i	i	33	i
CCc1ccc2oc(=O)cc(CN3CCN(c4ccc(F)cc4)CC3)c2c1	i	i	38.1	i
O=C(Nc1ncc(Cc2ccccc2)s1)c1cccs1	i	i	i	i
CCCCn1c(-c2ccccc2)cnc1SCC(=O)NCCc1ccc(OC)c(OC)c1	i	i	i	nt
N#Cc1c(-c2ccc(Cl)cc2)ccn2nc(CCC(=O)O)nc12	i	i	i	nt
COc1cc(C(=O)NCCC(=O)NC2CCCCCCC2)cc(OC)c1OC	i	i	i	i
Cc1ccc(Nc2cc(C)nc(-c3ccccc3O)n2)cc1	i	i	39.6	nt
COc1c(C)cc(Br)cc1C(=O)Nc1cccc(NC(=O)c2ccco2)c1	31	i	56	74
CC(C)(C)NC(=O)c1ccccc1-c1nc(-c2ccccc2Cl)no1	i	i	30	i
Cc1ccc(NC(=O)CCC(=O)NNC(=O)C(c2ccccc2)c2ccccc2)c(C)c1	i	i	i	nt
O=C(O)CN1CCN(Cc2ccc(F)cc2Cl)C1=O	i	i	i	i
COc1c2ccoc2nc2c(OC)c(OCC(O)C(C)(C)O)ccc12 (stereo unspecified)	i	i	i	i
Cc1cc(OCC(=O)NCc2nc(-c3ccccc3)no2)c(C)cc1Br	i	i	33	i
O=C(NCc1ccccn1)c1cn(Cc2ccccc2)nn1	i	i	i	i
COc1ccc2c(c1)c1ncn(CCc3ccccc3)c(=O)c1n2C	i	i	39	nt
CC(C)=C1SC(N2CCCCC2)=NC1=O	i	i	i	nt
O=C(Nc1cccc(C(F)(F)F)c1)N(Cc1ccc(Cl)cc1)CC(O)C(F)(F)F (stereo unspecified)	i	i	51	nt
Clc1ccc(/C=N/NC(=Nc2ccccc2)c2ccccn2)c(Cl)c1	i	i	37	nt
SMILES	PostGolgi yeast	Ecoli WT expand	PostGolgi ctrl	tolC growth inh
CCOC(=O)c1oc2ccccc2c1NC(=O)c1cccc(OC)c1	i	i	i	i
CCN(CC)C(=O)CSc1nc2nc(C)cc(C)c2c(=O)[nH]1	i	i	i	nt
COC(=O)c1cc(OC)c(OC)cc1NC(=O)Nc1ccccc1OC	i	i	i	i
COC(=O)c1ccccc1NC(=O)N1CCN(S(=O)(=O)c2ccc(Cl)cc2)CC1	i	i	43	i
Cc1ccc(SCCNS(=O)(=O)c2ccc3c(c2)OCCO3)cc1	i	i	46	74
NC(=O)c1nsc(C(=O)N(CC(=O)NCc2ccc3c(c2)OCO3)C2CCCC2)c1N	i	i	i	i
Cc1cccc(/C=c2\s/c(=C\C(=O)C(C)(C)C)[nH]c2=O)c1	i	i	36	nt
Cc1ccc2c(c1)N(Cc1ccncc1)C(=O)C(C)O2 (stereo unspecified)	i	i	i	i
Cc1ccc(S(=O)(=O)NCCN=C(CN2CCCC2)NS(=O)(=O)c2ccc(C)cc2)cc1	i	i	32	i
O=C(NCCc1ccc(Cl)cc1)Nc1cccc(Cl)c1	i	i	34.1	nt
CC1CCCCN1c1nc(-c2ccncc2)nc2ccccc12 (stereo unspecified)	i	i	73	100
CCCc1cc(-c2nc(N)ncc2-c2ccc3c(c2)OCCCO3)c(O)cc1OC	i	i	40.3	i
O=C(Nc1ccc(Cl)c(Cl)c1)N(Cc1cccnc1)Cc1ccco1	96	i	105	i
CC1(C(=O)N(c2ccccc2)C(C(=O)NC2CCCC2)c2ccccn2)CC(=O)N=C2C=CC=CN21 (stereo unspecified)	i	i	i	i
O=C1c2ccccc2C(=O)c2c1oc(C(F)(F)F)c2C(=O)c1ccccc1	103.8	i	56.2	nt
Cc1nn(Cc2ccc(Cl)cc2)c(C)c1NC(=O)c1noc2c1CCc1ccccc1-2	i	i	42	nt
COc1ccc(CNC(=O)c2ccc(NS(=O)(=O)c3c(C)noc3C)cc2)cc1	i	i	31	i

Compound activity from PubChem.
